Assay [1] concerns HepG2. The experiment in a line: Induction of morphological changes in human HepG2 cells at 10 uM after 12 hrs by Hoechst 33258 staining-based fluorescent microscopic method. The class given is functional, cell-based. In outline:
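Cells were treated on cover slips, fixed in 4% paraformaldehyde for 10 min and washed with PBS. They were stained with Hoechst 33258 for 5 min, washed again, and nuclei were examined by fluorescence microscopy (excitation 350 nm, emission 460 nm).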

Assay [2] deals with HepG2. The experiment in a line: Induction of apoptosis in human HepG2 cells assessed as increase in release of mitochondrial cytochrome c into cytosol at 8 to 12 uM after 24 hrs by Western blot method. In kind it is functional, cell-based. In outline:
(§1)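 Treated HepG2 cells were lysed on ice in 1% SDS/Tris-HCl pH 7.5 buffer with EDTA, NaCl, PMSF, leupeptin and trypsin inhibitor, then cleared at 12,000 × g for 5 min. Protein was quantified by BCA, and 40–50 µg was run on 12% SDS-PAGE and blotted to PVDF. Membranes were blocked with 5% milk, incubated with primary antibody overnight at 4 °C and HRP secondary for 1 h. Detection by chemiluminescence with densitometry.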

In assay [3] the test system is HepG2. In words: Induction of apoptosis in human HepG2 cells assessed as cell budding at 10 uM after 24 hrs by acridine orange/ethidium bromide staining-based fluorescent microscopic method. In kind it is functional. In outline:
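Cells were plated at 5×10^4 cells/mL on sterile cover slips. Medium was replaced with fresh medium containing 10% FBS plus compound. After treatment, cover slips were inverted onto slides with acridine orange/ethidium bromide stain and viewed by fluorescence microscopy.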

Assay [4] deals with HepG2. In words: Induction of apoptosis in human HepG2 cells assessed as necrotic cells at 8 uM after 24 hrs by annexin V/[…] staining-based fluorescent microscopic method (reference value: 0.28%). The class given is functional.
For assay [5], the system named is HepG2. The experiment in a line: Downregulation of CDC25C expression in human HepG2 cells after 48 hrs by Western blot method. The class given is functional, cell-based. A general note: Immunoblotting shows a protein as a band on a membrane.
For assay [6], the system named is HepG2. The experiment in a line: Induction of apoptosis in human HepG2 cells assessed as upregulation of caspase-3 levels at 8 to 12 uM after 24 hrs by Western blot method. In kind it is functional, cell-based. In outline:
as §1

Assay [7] has as its system HepG2. The experiment in a line: Downregulation of CDK1 expression in human HepG2 cells after 48 hrs by Western blot method. In kind it is functional, cell-based.
In assay [8] the test system is HepG2. In words: Downregulation of cyclin B1 expression in human HepG2 cells after 48 hrs by Western blot method. In kind it is functional, cell-based.
A further assay concerns NCI-H460. In words: Cytotoxicity against human NCI-H460 cells after 48 hrs by MTT assay. In kind it is functional, cell-based. As to conditions: NCI-H460, 48 h. In outline:
(§2)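 HepG2, SK-OV-3, NCI-H460 and HL 7702 lines grown as monolayers in DMEM with 10% FBS plus penicillin/streptomycin at 37 °C, 5% CO2. Exponentially growing cells were seeded and exposed to the indicated concentrations for 48 h. MTT was then added for 4 h at 37 °C, formazan was dissolved in DMSO, and OD was read at 490 nm. Each concentration was run in triplicate wells, with three independent runs per line.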

For assay [9], the system named is HepG2. In words: Upregulation of p21 expression in human HepG2 cells after 48 hrs by Western blot method. In kind it is functional, cell-based.
In assay [10] the test system is HepG2. The experiment in a line: Induction of apoptosis in human HepG2 cells assessed as early apoptotic cells at 8 uM after 24 hrs by annexin V/[…] staining-based fluorescent microscopic method (reference value: 6.50%). In kind it is functional.
Assay [11] deals with HepG2. The experiment in a line: Induction of apoptosis in human HepG2 cells assessed as increase in intracellular calcium release at 10 uM after 24 hrs by Fluo-3 AM dye-based fluorescence microscopic method. Background: Calcium flux is commonly read through the fluorescence of an indicator in the cells.
The next assay has as its system SK-OV-3. The experiment in a line: Cytotoxicity against human SKOV3 cells after 48 hrs by MTT assay. The class given is functional, cell-based. Conditions: SK-OV-3, 48 h. In outline:
as §2
In general terms: Tetrazolium assays rely on reduction of a dye to a coloured formazan, in cell work by metabolically active cells.

SMILES strings stand for the structures. Activity calls are given as the source filed them. The rule behind the calls is not given here.

In general, IC50 refers to the concentration at which inhibition is half-maximal. A low value points to inhibition by little substance. As for `CCOP(=O)(Cc1ccc(/N=C/c2cc3cc(C)ccc3[nH]c2=O)cc1)OCC`, the outcome with HepG2 [1], with HepG2 [2], in the assay with HepG2 [3], in the assay with HepG2 [6] and with HepG2 [11] was Active. Besides, the Activity with HepG2 [4] was 2.9%; with HepG2 [5], “Dose-dependent effect”; in the assay with HepG2 [7], “Dose-dependent effect”; in the assay with HepG2 [8], “Dose-dependent effect”; in the assay with HepG2 [9], “Dose-dependent effect”; with HepG2 [10], 19.08%. Moreover, the IC50 in the assay on NCI-H460 was 39 µM; in the assay on SK-OV-3, 34.8 µM.

The values are drawn from ChEMBL document CHEMBL4261516, “Design, synthesis and pharmacological evaluation of new 2-oxo-quinoline derivatives containing α-aminophosphonates as potential antitumor agents” (Medchemcomm, 2017).
